The list is not random: actives were taken first. Their share in the collection is about 1.5%.
APJ antag = antagonists of human apelin receptor APJ, primary screen, CHO-K1 cells, beta-arrestin complementation, luminescence; 0.32% of 330,000 active; P35414; inhibition, % at 20 µM;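 active = inhibition above about 40% at 20 µM, limit read from the data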;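 also: cells challenged with 10 nM apelin-13 agonist together with compound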
APJ ag = agonists of human apelin receptor APJ, primary screen, CHO-K1 cells, PathHunter beta-arrestin, luminescence; P35414; 0% DMSO wells, 100% apelin; activation, % at 20 µM; 0.11% of 330,000 active; AID 2520, 2010;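 active = activation more than six SD over the plate average, tested at 20 µM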
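Incubation: overnight seeding, 90 min compound at 25 °C, 1 h detection; test system: PathHunter CHO-K1 APJ (AGTRL-1) beta-arrestin reporter cells; amount: 1000 cells/well; doses: one dose, 20 µM compound, 1% DMSO; measured by: beta-gal luminescence; measure: agonist-driven arrestin binding to APJ; benchmarks: negative DMSO alone, positive Apelin-13 at 10 nM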
CCR6 antag = CCR6 receptor antagonists, primary screen, cell-based, CHO-K1, luminescence, beta-arrestin, uHTS | inhibition, % at 20 µM | 0.49% of 340,000 active | AID 493098, 2011 | C-C chemokine receptor type 6 (Homo sapiens), P51684 | CHO-K1 CCR6 PathHunter beta-arrestin, CCL20-stimulated;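 active = compounds whose inhibition of the agonist-driven luminescence signal at 20 µM reaches about 50%, limit read from the data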;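 also: cells stimulated with CCL20 at 14 nM final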
EBI2 antag = EBI2 receptor antagonists, beta-arrestin recruitment, primary screen, cell-based, luminescence, 7a,25-OHC stimulation, uHTS; G-protein coupled receptor 183 (Homo sapiens), P32249; 7a,25-OHC stimulated; inhibition, % at 5 µM; 0.81% of 360,000 active; AID 651636, 2012; in the data active = inhibition above about 38%;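 also: enzyme fragment complementation signal reports receptor beta-arrestin coupling in cells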
Target sequence (P32249 whole entry, looked up, the tested form may be a part): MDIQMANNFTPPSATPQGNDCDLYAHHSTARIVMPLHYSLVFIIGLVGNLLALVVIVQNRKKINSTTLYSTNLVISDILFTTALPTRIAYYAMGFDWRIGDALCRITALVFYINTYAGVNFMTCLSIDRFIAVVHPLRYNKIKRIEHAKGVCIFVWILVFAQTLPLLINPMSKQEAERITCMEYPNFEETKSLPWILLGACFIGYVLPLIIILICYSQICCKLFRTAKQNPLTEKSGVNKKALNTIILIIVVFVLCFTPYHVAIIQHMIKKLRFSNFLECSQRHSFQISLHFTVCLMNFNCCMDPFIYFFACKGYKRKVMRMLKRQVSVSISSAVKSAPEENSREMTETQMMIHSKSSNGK
CXCR6 block = CXCR6 receptor inhibitors, primary screen, cell-based, beta-arrestin, luminescence, CHO-K1 PathHunter, 1536-well | C-X-C chemokine receptor type 6 (Homo sapiens), O00574 | AID 602244, 2012 | 0.36% of 360,000 active | inhibition, % at 20 µM; in the data active = inhibition above about 34%, passing the limit was not always enough;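 also: antagonist mode with CXCL16 agonist at 10 nM final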
APJ antag confirm = APJ antagonists blocking beta-arrestin recruitment, confirmation, cell-based, luminescence, single concentration, uHTS hits; 66% of 950 active; AID 2766, 2010; inhibition, % at 20 µM; shares compounds with APJ antag; antagonist mode; in the data active = inhibition above about 50%
CXCR6 antag conf = CXCR6 receptor antagonists, confirmation, cell-based, single concentration, beta-arrestin, luminescence | shares compounds with CXCR6 block | CHO-K1 CXCR6 PathHunter beta-arrestin | inhibition, % at 20 µM | 65% of 700 active;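 active = mean inhibition over four retests above 40%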;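 also: receptor stimulated with 10 nM CXCL16 agonist; beta-galactosidase fragment complementation upon beta-arrestin recruitment to receptor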
EBI2 antag conf = EBI2 antagonist hit retest, beta-arrestin, confirmation, cell-based, single concentration, luminescence, 7a,25-OHC stimulation; shares compounds with EBI2 antag; 7a,25-OHC antagonism; inhibition, % at 5 µM; 29% of 2,400 active; AID 651997, 2013;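 active = inhibition of at least 50%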
EBI2 agonist = EBI2 agonist activity of antagonist hits, confirmation, counter-screen for EBI2 antagonist project, cell-based, single concentration, agonist mode, luminescence. shares compounds with EBI2 antag. EBI2-expressing cells, 60 min; 0% vehicle, 100% 7α,25-dihydroxycholesterol control. activation, % at 5 µM. 2,400 tested, under 10 active;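 active = activation of at least 50%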
bGal cs = E. coli beta-galactosidase enzyme inhibition, confirmation, counter-screen for EBI2 antagonist project, biochemical, luminescence, single concentration; shares compounds with EBI2 antag; purified beta-galactosidase, luminescent Galacton Star, 15 min; inhibition, % at 5 µM; 1% of 2,400 active; AID 652176, 2013;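 active = replicate-average signal at least 3 plate SD below neutral wells, shown as high inhibition, flagging enzyme-inhibiting false positives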;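 also: higher means stronger loss of beta-gal luminescence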
Large screens that a line does not name were inactive (follow-up assays come after a bar, where shown).

COc1ccc(NC(=O)/C(Cl)=C(/Cl)S(=O)Cc2ccccc2)cn1 (configuration not stated)	APJ antag 86, CCR6 antag 90, EBI2 antag 79, CXCR6 block 81 | APJ antag confirm 100 | CXCR6 antag conf 88
CCCCOCCCN1CC(=O)N2[C@@H](Cc3c([nH]c4ccccc34)C2(C)C)C1=O	none
CCOC(=O)N1CCN(C(=O)COC(=O)Cc2ccc(OC)cc2)CC1	none
O=C(Nc1nc(-c2ccccn2)cs1)Nc1ccc(F)cc1F	APJ antag 41, CCR6 antag 67, CXCR6 block 65 | APJ antag confirm 65 | CXCR6 antag conf 79
N#C/C(=C\c1c(Oc2ccc(Cl)cc2)nc2ccccn2c1=O)C(=O)NC1CCS(=O)(=O)C1 (configuration not stated)	none
CCOC(=O)C1C(C)N=C2SCC(=O)N2C1c1cccc(Br)c1 (configuration not stated)	APJ antag 41, EBI2 antag 38 | APJ antag confirm inactive | EBI2 antag conf inactive | EBI2 agonist inactive | bGal cs inactive
NNc1nc(-c2ccccc2)cc(-c2ccccc2O)n1	APJ antag 57, CCR6 antag 85, CXCR6 block 79 | APJ antag confirm 143 | CXCR6 antag conf 84
S=C(N/N=C/c1ccccc1)N1CCOCC1	APJ antag 48, CCR6 antag 68, CXCR6 block 41 | APJ antag confirm 72 | CXCR6 antag conf 75
CC(C)(C)c1ccc(OC(=O)c2ccc(-n3cncn3)nc2)cc1	none (no result: CCR6 antag, EBI2 antag, CXCR6 block)
CCS(=O)(=O)c1ncc(Cl)c(C(=O)Nc2ccc(S(=O)(=O)N3CCC(C)CC3)cc2)n1	APJ antag 71, CCR6 antag 92, EBI2 antag 49, CXCR6 block 83 | APJ antag confirm 98 | CXCR6 antag conf 93
CCOc1ccc(-c2csc(/C(C#N)=C\c3ccc(O)c([N+](=O)[O-])c3)n2)cc1	APJ antag 50, CCR6 antag 55, CXCR6 block 39 | APJ antag confirm 61 | CXCR6 antag conf inactive
COc1cccc(C#Cc2cnc3c(c2)C(=O)N([C@@H](C)CO)C[C@H](C)[C@H](CN(C)C(=O)C2CCC2)O3)c1	none (no result: APJ antag, APJ ag, CCR6 antag)
COCc1cc(=O)[nH]c(Nc2nc3ccc(C)cc3o2)n1	APJ antag 52, CXCR6 block 46 | APJ antag confirm 54 | CXCR6 antag conf 47
COc1ccnc(-n2cccc2C#N)c1C#N	none
COc1cc2nc(CN3CCN(S(=O)(=O)c4c(F)cccc4F)CC3)[nH]c(=O)c2cc1OC	none
O=C(NNc1ccc([N+](=O)[O-])cc1[N+](=O)[O-])c1ccco1	APJ antag 51, CCR6 antag 58, CXCR6 block 44 | APJ antag confirm 79 | CXCR6 antag conf 48
Cc1ccc2nc3sc(C(=O)N4CCCc5ccccc54)c(N)c3cc2c1	APJ antag 76, EBI2 antag 54 | APJ antag confirm inactive | EBI2 antag conf 55 | EBI2 agonist inactive | bGal cs inactive
Cc1cccc(OCCNc2ccc(C(F)(F)F)cc2[N+](=O)[O-])c1	none
CN(c1ccccc1)S(=O)(=O)c1ccc(NC(=O)c2nc(S(C)(=O)=O)ncc2Cl)cc1	APJ antag 61, CCR6 antag 97, CXCR6 block 94 | APJ antag confirm 111 | CXCR6 antag conf 85
CC(=O)OCCCNc1cc(Sc2ccc(C)cc2)c2nonc2c1[N+](=O)[O-]	APJ antag 71, CCR6 antag 70, EBI2 antag 85, CXCR6 block 71 | APJ antag confirm 103 | EBI2 antag conf inactive | EBI2 agonist inactive | bGal cs inactive
COc1ccc(CNC(=O)CCc2c(C)nc3cc(-c4ccccc4OC)nn3c2C)cc1	none
COc1ccccc1N1CCN(C(=O)c2cccs2)CC1	none
Cc1ccc(C(=O)CNc2ccc(Br)cc2)cc1	APJ antag 84, CCR6 antag 56, EBI2 antag 74 | APJ antag confirm 102 | EBI2 antag conf 66 | EBI2 agonist inactive | bGal cs inactive
COc1ccc(CN2CCN(C(=O)c3cccc4ccccc34)CC2)c(OC)c1OC	none
Cn1c(=O)[nH]c(=O)c2c1nc(Sc1nc3ccccc3s1)n2Cc1ccccc1	APJ antag 54, CCR6 antag 68, CXCR6 block 52 | APJ antag confirm inactive | CXCR6 antag conf 54
CC1(C)CC(N=C2C([N+](=O)[O-])=CC=C3C2=NC2(CCCCC2)N3O)CC(C)(C)N1	none
CCN(C)C1CN(Cc2cn(Cc3cccc(Cl)c3)nn2)S(=O)(=O)C1 (configuration not stated)	none (no result: APJ antag, APJ ag, CCR6 antag)
C/C(=N\NC(=O)C(C)Oc1ccc([N+](=O)[O-])cc1)c1ccccn1 (configuration not stated)	APJ antag 56, CCR6 antag 77, CXCR6 block 74 | APJ antag confirm 73 | CXCR6 antag conf 90
CCOC(=O)C1CCCN(c2c(C(=O)c3ccccc3)cnc3ccc(OC)cc23)C1 (configuration not stated)	APJ antag 58, CCR6 antag 83, CXCR6 block 70 | APJ antag confirm 96 | CXCR6 antag conf 69
Cc1ccc2oc(C(=O)NC3CCS(=O)(=O)C3)cc(=O)c2c1 (configuration not stated)	none
O=C(C#Cc1ccccc1)c1ccco1	APJ antag 58, CCR6 antag 70, CXCR6 block 69 | APJ antag confirm 74 | CXCR6 antag conf 83
